Source: publication PMC6779328 (Bioorganic & medicinal chemistry, 2019)
≈ marks a conversion by molar mass, not a printed value.

What was measured:
[1] = system: MRSA ATCC BAA-44; assay: Minimum re-sensitizing concentration; assay type: cell-based, Staphylococcus aureus; conditions: MRSA BAA-44, cefazolin
Outline: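 MRSA ATCC BAA-44. The test compound was combined with cefazolin, and the minimum resensitizing concentration (MRC) was reported in μg/mL. MIC alone was determined by standard CLSI broth microdilution. MIC and MRC values were confirmed in triplicate. RMA activity was expressed as the ratio MIC/MRC.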

[2] = system: MRSA ATCC BAA-44; assay: MIC by broth microdilution, MRSA BAA-44; assay type: cell-based, Staphylococcus aureus; conditions: MRSA BAA-44, compound alone
[3] = system: MRSA-252; assay: MIC, MRSA-252; assay type: cell-based, Staphylococcus aureus
[4] = system: E.faecium HM-460; assay: MIC, E.faecium HM-460; assay type: cell-based
[5] = system: E.faecium 28977; assay: MIC, E.faecium 28977; assay type: cell-based
[6] = system: HeLa cells; assay: HeLa growth inhibition; assay type: cell-based, human
[7] = system: MSSA; assay: MIC, MSSA; assay type: cell-based, S. aureus
[8] = system: B.subtilis NR-607; assay: MIC, B.subtilis NR-607; assay type: cell-based
[9] = Staphylococcus aureus, ATCCBAA44|BAA44|MRSA

Row | Compound | RMA activity (in words) [1] | also measured
1 | Cc1ccc2nc(N3CCc4c([nH]c5ccc(Cl)cc45)C3)sc2c1 [4c, 6-Chloro-2-(6-methyl-1,3-benzothiazol-2-yl)-2,3,4,9-tetrahydro-1H-pyrido[3,4-b]indole] | no RMA activity | 
2 | CO/N=C(\C(=O)N[C@@H]1C(=O)N2C(C(=O)O)=C(COC(N)=O)CS[C@H]12)c1ccco1 [Cefuroxime, reference compound] |  | MIC [2]: 256 µg/mL (≈ 603 µM); MIC [2, 9]: 128 µg/mL (≈ 302 µM)
3 | Clc1ccc2[nH]c3c(c2c1)CCN(c1nc2cccc(Cl)c2s1)C3 [4u, 6-Chloro-2-(7-chloro-1,3-benzothiazol-2-yl)-2,3,4,9-tetrahydro-1H-pyrido[3,4-b]indole] | reduced RMA activity | 
4 | Clc1ccc2[nH]c3c(c2c1)CCN(c1nc2c(Cl)cccc2s1)C3 [4w, 6-Chloro-2-(4-chloro-1,3-benzothiazol-2-yl)-2,3,4,9-tetrahydro-1H-pyrido[3,4-b]indole] | maintained similar RMA activity | 
5 | CNc1cc(C(F)(F)F)c2nc(N3CCc4c([nH]c5ccc(Cl)cc45)C3)sc2c1 [4ai, 2-(6-Chloro-1,3,4,9-tetrahydro-2H-pyrido[3,4-b]indol-2-yl)-N-methyl-4-(trifluoromethyl)-1,3-benzothiazol-6-amine] | good RMA activities | 
6 | 1-((6-chloro-2-(6-chlorobenzo[d]thiazol-2-yl)-2,3,4,9-tetrahydro-1H-pyrido[3,4-b]indol-4-yl)methyl)guanidine hydrochloride [12g] |  | MIC [3]: 2 µg/mL; MIC [4]: 4 µg/mL; MIC [2]: 2 µg/mL; MIC [5]: 2 µg/mL; GI50 ([6]; 24 h): 14.1 µg/mL; MIC [7]: 0.5 µg/mL; MIC [8]: 2 µg/mL
7 | FC(F)(F)c1cccc2sc(N3CCc4c([nH]c5ccc(Cl)cc45)C3)nc12 [4af, 6-Chloro-2-[4-(trifluoromethyl)-1,3-benzothiazol-2-yl]-2,3,4,9-tetrahydro-1H-pyrido[3,4-b]indole] | good RMA activities | GI50 worse than R^9-Cl analog 4w [6]: 3 fold
8 | Nc1cc(Cl)c2nc(N3CCc4c([nH]c5ccc(Cl)cc45)C3)sc2c1 [4ad, 4-Chloro-2-(6-chloro-1,3,4,9-tetrahydro-2H-pyrido[3,4-b]indol-2-yl)-1,3-benzothiazol-6-amine] | good RMA activities | 
9 | Clc1ccc2[nH]c3c(c2c1)CCN(c1nc2c(Cl)c(Cl)c(Cl)cc2s1)C3 [4y, 6-Chloro-2-(4,5,6-trichloro-1,3-benzothiazol-2-yl)-2,3,4,9-tetrahydro-1H-pyrido[3,4-b]indole] |  | antibacterial activity, MIC (in words) [2]: excellent MICs
10 | Clc1ccc2sc(N3CCc4c([nH]c5ccc(Cl)cc45)C3)nc2c1 [4v, 6-Chloro-2-(5-chloro-1,3-benzothiazol-2-yl)-2,3,4,9-tetrahydro-1H-pyrido[3,4-b]indole] | no RMA activity | 
11 | Clc1ccc2[nH]c3c(c2c1)CCN(c1nc2ccc(Br)cc2s1)C3 [4p, 2-(6-Bromo-1,3-benzothiazol-2-yl)-6-chloro-2,3,4,9-tetrahydro-1H-pyrido[3,4-b]indole] | retained the RMA activity | 
12 | O=C(O)C1CN(c2nc3ccc(Cl)cc3s2)Cc2[nH]c3ccc(Cl)cc3c21 (stereo not shown) [compound 8, 6-Chloro-2-(6-chlorobenzo[d]thiazol-2-yl)-2,3,4,9-tetrahydro-1H-pyrido[3,4-b]indole-4-carboxylic acid] | significantly decreased or abolished | 
13 | Cl.NCCNc1cc(C(F)(F)F)c2nc(N3CCc4c([nH]c5ccc(Cl)cc45)C3)sc2c1 [4aj, N1-(2-(6-chloro-1,3,4,9-tetrahydro-2H-pyrido[3,4-b]indol-2-yl)-4-(trifluoromethyl)benzo[d]thiazol-6-yl)ethane-1,2-diamine hydrochloride] |  | antibacterial activity, MIC (in words) [2]: excellent MICs
14 | COC(=O)C1Cc2c([nH]c3ccc(Cl)cc23)CN1c1nc2ccc(Cl)cc2s1 (stereo not shown) [4m, Methyl 6-chloro-2-(6-chloro-1,3-benzothiazol-2-yl)-2,3,4,9-tetrahydro-1H-pyrido[3,4-b]indole-3-carboxylate] | abolished | MIC [2]: >64 µg/mL
15 | FC(F)(F)Oc1ccc2nc(N3CCc4c([nH]c5ccc(Cl)cc45)C3)sc2c1 [4t, 6-Chloro-2-[6-(trifluoromethoxy)-1,3-benzothiazol-2-yl]-2,3,4,9-tetrahydro-1H-pyrido[3,4-b]indole] | lost the RMA activity completely | 
16 | FC(F)(F)c1cnc2nc(N3CCc4c([nH]c5ccc(Cl)cc45)C3)sc2c1 [4e, 6-Chloro-2-[6-(trifluoromethyl)[1,3]thiazolo[4,5-b]pyridin-2-yl]-2,3,4,9-tetrahydro-1H-pyrido[3,4-b]indole] | abolished | 
17 | CN(C)C(=O)C1CN(c2nc3ccc(Cl)cc3s2)Cc2[nH]c3ccc(Cl)cc3c21 (stereo not shown) [compound 9, 6-Chloro-2-(6-chlorobenzo[d]thiazol-2-yl)-N,N-dimethyl-2,3,4,9-tetrahydro-1H-pyrido[3,4-b]indole-4-carboxamide] | significantly decreased or abolished | 
18 | Clc1ccc2[nH]c3c(c2c1)CCN(c1nc2ncccc2s1)C3 [4d, 6-Chloro-2-([1,3]thiazolo[4,5-b]pyridin-2-yl)-2,3,4,9-tetrahydro-1H-pyrido[3,4-b]indole] | abolished | 
19 | 6-Chloro-N-[3-(trifluoromethyl)phenyl]-1,3,4,9-tetrahydro-2H-pyrido[3,4-b]indole-2-carbothioamide [5c] |  | MIC [2]: 2 µg/mL
20 | Clc1cc(Cl)c2nc(N3CCc4c([nH]c5ccc(Cl)cc45)C3)sc2c1 [4x, 6-Chloro-2-(4,6-dichloro-1,3-benzothiazol-2-yl)-2,3,4,9-tetrahydro-1H-pyrido[3,4-b]indole] |  | antibacterial activity, MIC (in words) [2]: excellent MICs
21 | Cc1nnc(SCC2=C(C(=O)O)N3C(=O)[C@@H](NC(=O)Cn4cnnn4)[C@H]3SC2)s1 [Cefazolin, reference compound] |  | MIC [2, 9]: 256 µg/mL (≈ 563 µM)
22 | CCOC(=O)C1c2[nH]c3ccc(Cl)cc3c2CCN1c1nc2ccc(Cl)cc2s1 (stereo not shown) [4l, Ethyl 6-chloro-2-(6-chloro-1,3-benzothiazol-2-yl)-2,3,4,9-tetrahydro-1H-pyrido[3,4-b]indole-1-carboxylate] | abolished | 
23 | CCn1c2c(c3cc(Cl)ccc31)CCN(c1nc3ccc(Cl)cc3s1)C2 [4o, 6-Chloro-2-(6-chloro-1,3-benzothiazol-2-yl)-9-ethyl-2,3,4,9-tetrahydro-1H-pyrido[3,4-b]indole] | abolished | 
24 | Clc1ccc2[nH]c3c(c2c1)CCN(c1nc2ccccc2s1)C3 [4b, 2-(1,3-Benzothiazol-2-yl)-6-chloro-2,3,4,9-tetrahydro-1H-pyrido[3,4-b]indole] | no RMA activity | 
25 | Cl.NCC(=O)Nc1cc(Cl)c2nc(N3CCc4c([nH]c5ccc(Cl)cc45)C3)sc2c1 [4ae, 2-amino-N-(4-chloro-2-(6-chloro-1,3,4,9-tetrahydro-2H-pyrido[3,4-b]indol-2-yl)benzo[d]thiazol-6-yl)acetamide hydrochloride] |  | antibacterial activity, MIC (in words) [2]: excellent MICs
